Data: ChEMBL document CHEMBL4513216, “Probing the Open Global Health Chemical Diversity Library for Multistage-Active Starting Points for Next-Generation Antimalarials” (ACS Infect Dis, 2020)

assay: Toxicity liver stage against HepG2, at 10uM; type: cell-based; parameters: test concentration 10 uM, cell line HepG2-A16-CD81EGFP; settings: human, HepG2-A16-CD81EGFP cells; read-out: INHIBITION
How it was run: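 Uninfected HepG2-A16-CD81EGFP cells, 3 × 10^3 per well, 1536-well, plated on prespotted compound at 10 μM final, parasite-free screening media added to match infected plates; puromycin 10 μM positive, DMSO 0.5% negative; run in parallel with 48 h PbLuc assay at 37 °C, 5% CO2; viability by CellTiter-Glo luminescence, normalized to controls.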

Compared with COCC(=O)N1CCO[C@]2(CCC[C@H]2COC)C1, COC[C@@H]1CCC[C@@]12CN(Cc1ccc(C)s1)CCO2 is higher in cytotoxicity at 10 µM: -97.5% for the first, 6.76% for the second.

Going from Cc1nc(C)n(C2CCCN(C(=O)Cc3cn4ccccc4n3)C2)n1 (centres undefined) to CCc1nccn1C1CCCN(C(=O)c2ccc3nnc(C)n3c2)C1 (centres undefined), the cytotoxicity at 10 µM rises from -18.3% to -8.95%.

First: CO[C@H]1CN(C(=O)c2ccc(-c3ccccc3)[nH]2)CC[C@H]1N
Second: Cc1ccc(C(=O)N2C[C@H]3CC[C@@H](C2)N(Cc2ccccc2)C3)cn1
The cytotoxicity at 10 µM of the first is higher: 3.64% for the first, -140% for the second.

Compared with CN1CCC(C(=O)N2CCCN(c3cccnn3)CC2)C1 (centres undefined), CN(CC(=O)Nc1cccnc1)C1CCCN(c2cccnn2)C1 (centres undefined) is higher in cytotoxicity at 10 µM: -8.82% for the first, -2.42% for the second.

Compared with Cc1ncccc1CNC(CCO)C1CCCCC1 (centres undefined), O=C(CN1CCC(c2ccnn2CCO)CC1)NC1CCCC1 is higher in cytotoxicity at 10 µM: -41.8% for the first, -6.64% for the second.

First: COc1cc(N2CCCC(c3nccn3Cc3cscn3)C2)nc(N)n1 (centres undefined)
Second: CN(C)c1nccnc1C1CCCN(c2cnccn2)C1 (centres undefined)
The cytotoxicity at 10 µM of the first is higher: -4.66% for the first, -4.92% for the second.

Going from CCN1CCCC1Cn1ccc2c(OC)c(OC)ccc2c1=O (centres undefined) to Cc1ccc(CN(C)C(=O)CN2CCCC2Cn2cccn2)o1 (centres undefined), the cytotoxicity at 10 µM falls from -2.78% to -10.4%.

First: CCn1cnnc1CN(C)C(=O)c1cc(COc2cccc(F)c2)[nH]n1
Second: O=C(c1ncccn1)N1C[C@@H]2CC[C@H](Oc3cccc(F)c3)[C@@H]2C1
The cytotoxicity at 10 µM of the first is higher: 12.3% for the first, -27.5% for the second.

Going from Cc1csc(-c2cccc(NC(=O)N3CCOCC3)c2)n1 to Cc1cc(NC(=O)c2ccc(N3CCOCC3)c(C)c2)[nH]n1, the cytotoxicity at 10 µM falls from -6.35% to -35.1%.

First: O=C(OCc1ccccc1)N1CC[C@H]2CC(CO)O[C@@H]2C1 (some centres undefined)
Second: O=C(c1ccco1)N1CC[C@H]2C[C@@H](c3nccs3)O[C@@H]2C1
The cytotoxicity at 10 µM of the first is lower: -97.7% for the first, 0.428% for the second.

Going from Cn1ncnc1CNC(=O)N(CCCO)C1CCc2ccccc21 (centres undefined) to O=C(NCc1ccccn1)NC1CCOc2ccccc21 (centres undefined), the cytotoxicity at 10 µM falls from -5.95% to -8.99%.

First: CC(C)n1[nH]c(=O)c2c1NC(=O)CC2c1cccc(OC(F)F)c1 (centres undefined)
Second: CCC(NC(=O)c1cccc(N2CCCC2=O)c1)c1ccc(OC)cc1 (centres undefined)
The cytotoxicity at 10 µM of the first is higher: 16% for the first, -62.3% for the second.

First: c1cncc(-c2noc(CNc3ncnc4c3CCNCC4)n2)c1
Second: CCOc1ccccc1C(=O)N1CCCC1c1ncc2c(n1)CCNC2 (centres undefined)
The cytotoxicity at 10 µM of the first is lower: 3.18% for the first, 8.3% for the second.

Compared with N#Cc1ccc(NCc2cccc(OCC3CCCO3)c2)nc1 (centres undefined), Fc1ccc(OCC2CCCO2)c(NCc2noc(C3CC3)n2)c1 (centres undefined) is higher in cytotoxicity at 10 µM: 1.25% for the first, 9.61% for the second.

First: Cc1nccc([C@H]2C[C@@H]3CCN(C(=O)c4c(C)noc4C)C[C@H]3O2)n1
Second: Cc1nc(C2CCCN(C(=O)c3cccc4c3OCO4)C2)sc1C (centres undefined)
The cytotoxicity at 10 µM of the first is lower: -83.3% for the first, -8.72% for the second.

Going from O=C(CN1CCCC1c1nc(-c2ccccc2)no1)N1CCOCC1 (centres undefined) to CCc1noc(C2CCCCN2C(=O)c2ccccc2)n1 (centres undefined), the cytotoxicity at 10 µM falls from 4.17% to -2.38%.

Compared with CCN1CC2(CCC1=O)CCN(Cc1cscn1)CC2, O=C(c1cscn1)N1CCC2(CN(Cc3ccsc3)C2)C1 is higher in cytotoxicity at 10 µM: 2.48% for the first, 4.06% for the second.

First: CCc1cnc2c(c1Nc1ccc(OC)cc1)c(=O)n(C)c(=O)n2C
Second: Cn1c(CS(=O)(=O)Cc2ccc(Cl)cc2)cc(=O)n(C)c1=O
The cytotoxicity at 10 µM of the first is lower: 4.26% for the first, 5.59% for the second.

Going from CN(C)c1cnnc(N2CCN(C(=O)Cc3ccccc3)CC2)c1 to Cc1ncsc1C(=O)NC1CCN(CC(=O)N(C)c2ccccc2)CC1, the cytotoxicity at 10 µM falls from 5.5% to 1.26%.

First: CCC(O)CN(Cc1ccccc1)S(=O)(=O)c1cnc(C)s1 (centres undefined)
Second: Cc1cnc(CN(Cc2ccccc2)CC2CCOCC2)cn1
The cytotoxicity at 10 µM of the first is lower: -42.5% for the first, 15.6% for the second.

First: Cn1c(=O)[nH]c(=O)n2c(CC(=O)Nc3c(Cl)cccc3Cl)cnc12
Second: COCCn1ccc2c(NC(=O)C(C)C)cccc21
The cytotoxicity at 10 µM of the first is higher: 8.52% for the first, 1.01% for the second.

Compared with O=C(NC1CC1)C1CCN(c2snc3ccccc23)CC1, O=C(NC1CCN(c2nccs2)CC1)c1cccs1 is higher in cytotoxicity at 10 µM: -5.43% for the first, 4.17% for the second.

Compared with O=C(N1CCCC1)N1C[C@@H]2CC[C@H]1CN(Cc1ccncc1)C2, O=C(NC[C@]12COC[C@H]1CN(Cc1nccs1)C2)N1CCCC1 is lower in cytotoxicity at 10 µM: 4.63% for the first, -7.27% for the second.

Compared with CC(C)c1noc(CS(=O)(=O)CC(=O)NCC(F)(F)F)n1, Cc1nnc(CN(C)CC(=O)N2CCCC(C(F)(F)F)C2)n1C (centres undefined) is lower in cytotoxicity at 10 µM: 7.62% for the first, 4.49% for the second.

Going from N#Cc1cccnc1OC1CCN(C(=O)NCc2ccccc2)CC1 to COCCOCc1cccc(NC(=O)N2CCCC2c2ccncc2)c1 (centres undefined), the cytotoxicity at 10 µM rises from 1.38% to 6.79%.

Compared with O=C(c1cc(-n2cccn2)ccn1)N1CCOc2ccncc21, CC(NC(=O)CNCCn1cccn1)c1ccc2c(c1)OCCO2 (centres undefined) is lower in cytotoxicity at 10 µM: 10.6% for the first, -13% for the second.

Going from Cc1nc2c(C(=O)N[C@H]3C[C@H]4CN(C)CCN4C3)cccc2[nH]1 to Cc1cc(CN(C)C(=O)c2cccc(N3CCCS3(=O)=O)c2)no1, the cytotoxicity at 10 µM falls from -7.98% to -10.2%.

Going from COc1ccc2c(ccn2CCC(=O)Nc2ccc(C(N)=O)cc2)c1 to COc1ccc(OC)c(CCNC(=O)NC(C)Cn2ccnc2)c1 (centres undefined), the cytotoxicity at 10 µM falls from 6.1% to -1.06%.

First: CC(C)C(C(=O)N1CCCN(c2nccs2)CC1)n1cncn1 (centres undefined)
Second: CC1CCN(C(=O)c2cn(-c3cc(N4CCSCC4)ncn3)cn2)CC1
The cytotoxicity at 10 µM of the first is lower: -4.98% for the first, -3.75% for the second.

Compared with COc1cc(C2Nc3cc(Cl)ccc3C3=NCCN32)ccc1O (centres undefined), COCC1CN(Cc2ccc(F)cc2)Cc2nn(C)cc21 (centres undefined) is lower in cytotoxicity at 10 µM: -29.3% for the first, -81.4% for the second.

First: Cn1ccnc1C(=O)N[C@@H]1CN(Cc2cccs2)[C@@H]2CCCO[C@@H]21
Second: COCCN1CCO[C@@H]2CN(Cc3ccccn3)C[C@@H]2C1
The cytotoxicity at 10 µM of the first is higher: 3.16% for the first, -3.06% for the second.

Compared with CN1C(=O)CCCC12CCCN(C(=O)c1cccc(C(F)(F)F)c1)C2 (centres undefined), Cn1nc(CN2CCCCC2)c2c1CN(C(=O)c1ccccc1)C2 is higher in cytotoxicity at 10 µM: 4.65% for the first, 4.83% for the second.

Going from CC(C)(C)c1coc([C@@H]2COCCN2Cc2c[nH]cn2)n1 to CCC(=O)N1CCOC(c2cc(Nc3nncs3)cc(C)n2)C1 (centres undefined), the cytotoxicity at 10 µM rises from 1.21% to 5.67%.

Going from Cc1cc(C(=O)N(C)C)c2c(Br)cccc2n1 to CCOc1ccc(N(C)Cc2nc(C)c(C)o2)cc1, the cytotoxicity at 10 µM rises from -6.4% to 19.9%.

Going from CC(C)C(C(=O)NCc1ccccc1-n1cccn1)N(C)C (centres undefined) to CN(C)[C@@H]1CN(Cc2ccccn2)C[C@H]1c1cn(C)c2ccccc12, the cytotoxicity at 10 µM rises from -3.17% to -0.73%.

First: Cc1cc(NCCS(C)(=O)=O)n2nc(C)cc2n1
Second: CCc1c(C)nc(-n2nc(C3CC3)cc2NC(C)=O)[nH]c1=O
The cytotoxicity at 10 µM of the first is lower: -14% for the first, 30.3% for the second.

First: CS(=O)(=O)N1CCn2c(C(=O)N3CCOCC3)cnc2C1
Second: Cn1ncc(C(=O)N2CCN(CCS(C)(=O)=O)CC2)c1Cl
The cytotoxicity at 10 µM of the first is lower: -4.63% for the first, 4.33% for the second.

First: Fc1cccnc1Oc1cc(F)c(CN2CCCC2)c(F)c1
Second: O=C(CN1CCCCC1C1OCCO1)Nc1ccc(F)c(F)c1 (centres undefined)
The cytotoxicity at 10 µM of the first is lower: -7.32% for the first, -3.53% for the second.

Compared with O=C(Nc1cccnc1-n1cncn1)N(C1CCCC1)C1CC1, Cc1cnc(CNC(=O)[C@@]23CCO[C@@H]2CCN(C2CCCC2)C3)cn1 is lower in cytotoxicity at 10 µM: -10.9% for the first, -110% for the second.

First: CC(C)[C@@H]1CN(C(=O)c2ccsc2)C[C@H]1C(=O)O
Second: CN1[C@@H](C(=O)NCC2CC2)C[C@H]2CN(Cc3ccsc3)C[C@H]21
The cytotoxicity at 10 µM of the first is higher: 12.8% for the first, -0.213% for the second.

Compared with C[C@H]1CN(Cc2cnn(C)c2)C[C@@]12CCN(Cc1cccnc1)C2=O, O=C1COC2(CCN(C(=O)c3ccoc3)CC2)CN1Cc1cccnc1 is lower in cytotoxicity at 10 µM: 8.99% for the first, 5.29% for the second.

Going from C[C@@H]1CN(c2nc(N)nc3c2CCC3)CC[C@@]1(O)C1CCC1 to C1CC(NCc2nnc(C3CC3)o2)CN(Cc2noc(C3CC3)n2)C1 (centres undefined), the cytotoxicity at 10 µM falls from 36.9% to -19%.

First: COc1cc(CCC(C)O)c(OC)c2c1OCO2 (centres undefined)
Second: CC(C)c1nc(CCn2cncn2)n(-c2ccc3c(c2)OCCO3)n1
The cytotoxicity at 10 µM of the first is higher: 6.79% for the first, 6.52% for the second.

Going from CNC(=O)[C@@H](C1CCCCC1)N1CCC[C@H]1C(=O)NCCN1CCCC1 to c1nc2n(c1CN1CCCC1)CCN(C1CCOCC1)CC2, the cytotoxicity at 10 µM falls from -4.31% to -71.1%.

Compared with NC(=O)CN(Cc1ccc(Br)cc1)C(=O)c1cnccn1, O=C(O)c1cncc(Cc2cccc(F)c2)c1 is lower in cytotoxicity at 10 µM: 8.48% for the first, 5.31% for the second.

First: FC(F)(F)c1nnc2n1CCN(c1nc(C3CC3)ns1)C2
Second: Cc1cncc(C2CCN(Cc3ccsc3)CC2)n1
The cytotoxicity at 10 µM of the first is higher: 8.21% for the first, 4.86% for the second.

Compared with Cc1cnc(N2CCC3(CC2)CC(NC(=O)N(C)C)CO3)nc1 (centres undefined), COCCN1C(=O)CCC12CCN(c1ncc(F)cn1)CC2 is lower in cytotoxicity at 10 µM: 6.31% for the first, 0.632% for the second.

First: Cc1ccc(C)c(S(=O)(=O)N2CCN(C)C3(CCC(=O)N(C)CC3)C2)c1 (centres undefined)
Second: CCC(NC(=O)C1CCN(S(C)(=O)=O)CC1)c1ccc(C)cc1 (centres undefined)
The cytotoxicity at 10 µM of the first is higher: 7.01% for the first, -5.85% for the second.

First: O=C(c1scc2c1OCCO2)N1CCOC(Cc2ccc(F)cc2)C1 (centres undefined)
Second: Cc1ccc(C(=O)N(C)Cc2ccc3c(c2)OCCO3)c(=O)[nH]1
The cytotoxicity at 10 µM of the first is higher: 1.73% for the first, -9.24% for the second.

Compared with CCN1CCOCC12CCN(C(=O)C1CCC1)CC2, CN(C)CC(=O)N1CCC2(CC1)COC(COc1ccccn1)C2 (centres undefined) is lower in cytotoxicity at 10 µM: -1.39% for the first, -3.14% for the second.

Compared with CC(=O)NCCNC(=O)CNC1CCCN(c2ccc(C)nn2)C1 (centres undefined), Cc1nc(-c2ccco2)ccc1C(=O)N1CCCC1Cn1cccn1 (centres undefined) is higher in cytotoxicity at 10 µM: 3.47% for the first, 5.61% for the second.

First: c1ccc(Cn2cc3c(n2)C(CNCC2CCOCC2)OCC3)nc1 (centres undefined)
Second: O=C(c1ccc(S(=O)(=O)NCc2ccon2)cc1)N1CCOCC1
The cytotoxicity at 10 µM of the first is lower: -149% for the first, 3.08% for the second.

Compared with Cn1ncc2c(N[C@@H]3CS(=O)(=O)C[C@H]3O)nc(C(C)(C)C)nc21, Cc1nnc(NC(=O)CCc2c(C)nn3cnnc3c2C)s1 is lower in cytotoxicity at 10 µM: -1.32% for the first, -1.7% for the second.

Going from COCCN(CCOC)C(=O)c1ccn(-c2ccc3ccccn23)n1 to Cc1cnn(CCNCc2ccc(F)cc2Cl)c1, the cytotoxicity at 10 µM falls from 7.22% to -5.16%.

Cc1cc(F)cc2c(N3CCC(S(N)(=O)=O)CC3)c(C#N)cnc12 gave a cytotoxicity at 10 µM of 0.79%.
